Experimental data as given in ChEMBL document CHEMBL1138465, “N-aryl-oxazolidin-2-imine muscle selective androgen receptor modulators enhance potency through pharmacophore reorientation” (J Med Chem, 2009).
Converted amounts (≈) assume the structure as drawn.

Columns and labels:
[1] = Aqueous solubility of the compound; type: physicochemical
Androgen receptor [2] = target: T1, Androgen receptor (Rattus norvegicus, UniProt P15207); test: Agonist activity at rat androgen receptor expressed in mouse skeletal muscle C2C12 cells assessed as transcriptional activation after 24 hrs by androgen-specific response element driven luciferase reporter gene assay; type: functional, cell-based
T1 sequence (P15207 whole entry): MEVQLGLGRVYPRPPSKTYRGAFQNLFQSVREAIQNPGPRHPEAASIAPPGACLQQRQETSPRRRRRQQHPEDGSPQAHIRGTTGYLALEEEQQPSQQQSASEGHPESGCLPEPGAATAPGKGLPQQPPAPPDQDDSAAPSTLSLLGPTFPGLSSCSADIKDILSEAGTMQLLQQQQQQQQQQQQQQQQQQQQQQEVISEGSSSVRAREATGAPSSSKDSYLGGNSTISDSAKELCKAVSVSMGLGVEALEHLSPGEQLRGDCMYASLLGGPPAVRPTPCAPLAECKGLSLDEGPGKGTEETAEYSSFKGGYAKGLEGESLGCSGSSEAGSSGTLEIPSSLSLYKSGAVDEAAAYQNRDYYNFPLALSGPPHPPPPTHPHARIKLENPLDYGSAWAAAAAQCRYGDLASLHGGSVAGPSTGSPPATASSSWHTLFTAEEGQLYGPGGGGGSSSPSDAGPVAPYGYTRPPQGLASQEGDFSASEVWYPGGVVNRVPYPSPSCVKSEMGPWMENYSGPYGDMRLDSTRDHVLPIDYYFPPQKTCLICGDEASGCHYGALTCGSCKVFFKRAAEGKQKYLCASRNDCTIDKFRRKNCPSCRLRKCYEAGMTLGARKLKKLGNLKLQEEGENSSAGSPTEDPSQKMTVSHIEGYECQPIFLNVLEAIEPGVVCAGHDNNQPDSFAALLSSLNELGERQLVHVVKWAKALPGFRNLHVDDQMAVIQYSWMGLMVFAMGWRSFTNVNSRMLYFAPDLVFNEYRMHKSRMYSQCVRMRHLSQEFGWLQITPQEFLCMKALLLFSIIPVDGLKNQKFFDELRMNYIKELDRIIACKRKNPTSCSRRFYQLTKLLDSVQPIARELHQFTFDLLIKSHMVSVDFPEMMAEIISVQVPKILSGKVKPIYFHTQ

Androgen receptor [3] = target: T2, Androgen receptor (Homo sapiens, UniProt P10275); test: Displacement of [3H[DHT from androgen receptor endogenously expressed in human MDA-MB-453 cells; type: cell-based
T2 sequence (P10275 whole entry): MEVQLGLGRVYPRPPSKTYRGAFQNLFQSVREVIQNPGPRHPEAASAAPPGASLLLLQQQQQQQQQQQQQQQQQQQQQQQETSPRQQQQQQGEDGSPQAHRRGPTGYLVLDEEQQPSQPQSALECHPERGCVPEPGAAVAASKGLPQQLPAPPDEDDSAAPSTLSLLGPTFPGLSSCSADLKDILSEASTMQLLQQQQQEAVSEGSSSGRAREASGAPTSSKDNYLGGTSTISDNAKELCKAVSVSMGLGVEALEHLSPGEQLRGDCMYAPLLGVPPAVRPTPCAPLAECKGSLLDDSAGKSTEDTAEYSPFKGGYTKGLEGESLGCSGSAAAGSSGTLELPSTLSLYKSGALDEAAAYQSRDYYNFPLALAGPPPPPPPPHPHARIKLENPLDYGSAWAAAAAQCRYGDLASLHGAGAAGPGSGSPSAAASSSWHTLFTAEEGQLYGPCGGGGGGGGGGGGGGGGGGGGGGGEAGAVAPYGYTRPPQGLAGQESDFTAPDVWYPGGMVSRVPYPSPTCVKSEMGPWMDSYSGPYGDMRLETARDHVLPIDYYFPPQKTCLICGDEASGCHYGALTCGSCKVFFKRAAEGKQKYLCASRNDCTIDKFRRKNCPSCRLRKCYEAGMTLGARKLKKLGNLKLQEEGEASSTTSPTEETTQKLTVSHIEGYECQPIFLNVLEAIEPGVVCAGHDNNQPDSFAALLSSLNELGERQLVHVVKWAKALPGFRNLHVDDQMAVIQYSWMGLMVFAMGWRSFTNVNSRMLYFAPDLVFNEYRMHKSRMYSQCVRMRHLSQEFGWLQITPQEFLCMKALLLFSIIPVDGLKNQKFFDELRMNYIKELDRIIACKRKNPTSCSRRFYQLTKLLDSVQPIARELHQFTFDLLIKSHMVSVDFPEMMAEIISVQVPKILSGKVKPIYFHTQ

Androgen receptor [4] = target: T1, Androgen receptor; test: Intrinsic activity at rat androgen receptor expressed in mouse skeletal muscle C2C12 cells assessed as transcriptional activation after 24 hrs by androgen-specific response element driven luciferase reporter gene assay relative to control; type: cell-based
Androgen receptor [5] = target: T1, Androgen receptor; test: […] at rat AR expressed in mouse skeletal muscle C2C12 cells assessed as transcriptional activation after 24 hrs by androgen-specific response element driven luciferase reporter gene assay; type: functional, cell-based
[6] = AUC in rat at 5 mg/kg, po; type: ADME, organism-based; parameters: dose 5 mg/kg, route oral; conditions: plasma
Rattus norvegicus [7] = test: Anabolic activity in castrated male Harlan Sprague-Dawley rat assessed as intact growth of Levator ani muscle at 0.00001 mg/kg, po after 14 days; type: functional; conditions: dose 1e-05 mg/kg
Rattus norvegicus [8] = test: Anabolic activity in castrated male Harlan Sprague-Dawley rat assessed as intact growth of Levator ani muscle at 0.0001 mg/kg, po after 14 days; type: functional
Rattus norvegicus [9] = test: Anabolic activity in castrated male Harlan Sprague-Dawley rat assessed as intact growth of Levator ani muscle at 0.001 mg/kg, po after 14 days; type: functional
Rattus norvegicus [10] = test: Anabolic activity in castrated male Harlan Sprague-Dawley rat assessed as intact growth of Levator ani muscle at 0.01 mg/kg, po after 14 days; type: functional
Rattus norvegicus [11] = test: Anabolic activity in castrated male Harlan Sprague-Dawley rat assessed as intact growth of Levator ani muscle at 0.03 mg/kg, po after 14 days; type: functional
Rattus norvegicus [12] = test: Anabolic activity in castrated male Harlan Sprague-Dawley rat assessed as intact growth of Levator ani muscle at 0.1 mg/kg, po after 14 days; type: functional
Rattus norvegicus [13] = test: Anabolic activity in castrated male Harlan Sprague-Dawley rat assessed as intact growth of Levator ani muscle at 0.3 mg/kg, po after 14 days; type: functional
Rattus norvegicus [14] = test: Anabolic activity in po dosed castrated male Harlan Sprague-Dawley rat assessed as intact growth of Levator ani muscle after 14 days; type: functional; conditions: 336 h
Rattus norvegicus [15] = test: Anabolic activity in castrated male Harlan Sprague-Dawley rat assessed as intact growth of prostate at 0.00001 mg/kg, po after 14 days; type: functional, Prostate gland; conditions: dose 1e-05 mg/kg
Rattus norvegicus [16] = test: Anabolic activity in castrated male Harlan Sprague-Dawley rat assessed as intact growth of prostate at 0.0001 mg/kg, po after 14 days; type: functional, Prostate gland
Rattus norvegicus [17] = test: Anabolic activity in castrated male Harlan Sprague-Dawley rat assessed as intact growth of prostate at 0.001 mg/kg, po after 14 days; type: functional, Prostate gland
Rattus norvegicus [18] = test: Anabolic activity in castrated male Harlan Sprague-Dawley rat assessed as intact growth of prostate at 0.01 mg/kg, po after 14 days; type: functional, Prostate gland
Rattus norvegicus [19] = test: Anabolic activity in castrated male Harlan Sprague-Dawley rat assessed as intact growth of prostate at 0.03 mg/kg, po after 14 days; type: functional, Prostate gland
Rattus norvegicus [20] = test: Anabolic activity in castrated male Harlan Sprague-Dawley rat assessed as intact growth of prostate at 0.1 mg/kg, po after 14 days; type: functional, Prostate gland
Rattus norvegicus [21] = test: Anabolic activity in castrated male Harlan Sprague-Dawley rat assessed as intact growth of prostate at 0.3 mg/kg, po after 14 days; type: functional, Prostate gland
Rattus norvegicus [22] = test: Anabolic activity in po dosed castrated male Harlan Sprague-Dawley rat assessed as intact growth of prostate after 14 days; type: functional; conditions: Prostate gland, 336 h
[23] = Chemical stability in 0.1N HCl assessed as drug remaining after 24 hrs; type: physicochemical; conditions: read-out: Stability
In short: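 Compound held in solution in 0.1 N HCl at 37 °C for 24 h, used as a model of gut pH; the percentage of intact compound remaining at 24 h was the read-out.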

Rattus norvegicus [24] = test: Anabolic activity in sc dosed castrated male Harlan Sprague-Dawley rat assessed as intact growth of Levator ani muscle after 14 days; type: functional; conditions: 336 h
Rattus norvegicus [25] = test: Anabolic activity in sc dosed castrated male Harlan Sprague-Dawley rat assessed as intact growth of prostate after 14 days; type: functional; conditions: Prostate gland, 336 h

Compound	EC50 (Androgen receptor [2])	Ki (Androgen receptor [3])	also measured
Cc1c(N2C(=O)[C@@H]3[C@H](O)CCN3C2=O)ccc(C#N)c1Cl	–	–	solubility [1]: 19 µg/mL (≈ 62.1 µM)
CC[C@H]1[C@@H]2[C@@H](O)CCN2C(=O)N1c1ccc(C#N)c(Cl)c1C	1.8 nM	–	–
Cc1c(/N=C2\O[C@@H](C(F)(F)F)[C@@H]3[C@H](O)CCN23)ccc(C#N)c1Cl	1.4 nM	0.3 nM	–
Cc1c(/N=C2\N(C(N)=O)C[C@@H]3[C@H](O)CCN23)ccc(C#N)c1Cl	–	19 nM	EC50 (Androgen receptor [4]): Active
Cc1c(N2C(NC#N)N3CC[C@H](O)[C@H]3[C@@H]2C)ccc(C#N)c1Cl (stereo partly specified)	1110 nM	17 nM	–
Cc1c(/N=C2\OC[C@@H]3[C@@H](O)CCN23)ccc(C#N)c1Cl	14 nM	0.3 nM	–
Cc1c(/N=C2\O[C@H](C(F)(F)F)[C@@H]3[C@@H](O)CCN23)ccc(C#N)c1Cl	19 nM	0.2 nM	–
Cc1c(/N=C2\NC[C@@H]3[C@H](O)CCN23)ccc(C#N)c1Cl	–	10 nM	EC50 (Androgen receptor [5]): 1800 nM
Cc1c(/N=C2\O[C@@H](C(F)(F)F)[C@@H]3[C@@H](O)CCN23)ccc(C#N)c1Cl	0.2 nM	0.3 nM	AUC [6]: 5.8 µM·h; Activity (Rattus norvegicus [7]): 21%; Activity (Rattus norvegicus [8]): 25%; Activity (Rattus norvegicus [9]): 59%; Activity (Rattus norvegicus [10]): 109.3%; Activity (Rattus norvegicus [11]): 103.5%; Activity (Rattus norvegicus [12]): 100.5%; Activity (Rattus norvegicus [13]): 103.9%; ED50 (Rattus norvegicus [14]): 0.0009 mg/kg; Activity (Rattus norvegicus [15]): 2.6%; Activity (Rattus norvegicus [16]): 3.6%; Activity (Rattus norvegicus [17]): 9.5%; Activity (Rattus norvegicus [18]): 38.8%; Activity (Rattus norvegicus [19]): 72.9%; Activity (Rattus norvegicus [20]): 103%; Activity (Rattus norvegicus [21]): 104.5%; ED50 (Rattus norvegicus [22]): 0.0143 mg/kg; remaining at 24 h [23]: 0.41%; ED50 (Rattus norvegicus [24]): 0.21 mg/kg; ED50 (Rattus norvegicus [25]): 0.42 mg/kg
Cc1c(N2C[C@@H]3[C@H](O)CCN3C2=O)ccc(C#N)c1Cl	6.4 nM	6 nM	–
Cc1c(/N=C2\N(C)C[C@@H]3[C@H](O)CCN23)ccc(C#N)c1Cl	44 nM	1.9 nM	–
Cc1c(/N=C2\O[C@H](C(F)(F)F)[C@@H]3[C@H](O)CCN23)ccc(C#N)c1Cl	1.1 nM	2.3 nM	–
Cc1c(/N=C2\OC(C(C)C)[C@@H]3[C@H](O)CCN23)ccc(C#N)c1Cl (single isomer, unassigned)	3.7 nM	0.7 nM	–
Cc1c(/N=C2\OC[C@@H]3[C@H](O)CCN23)ccc(C#N)c1Cl	4.8 nM	0.8 nM	–
